Pemphigus Ab inh = inhibitors of pemphigus antibody binding to human desmoglein-3; AID 588358; binding (percent of control), % at 10 µM; DSG3-coupled beads, scFv-anti-DSG3-GFP binding, flow cytometry; hits give low values; P32926; 0.48% of 310,000 active;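 active = binding more than 3 SD below its plate's average and above zero; inconclusive = below that plate limit but binding exactly zero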;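 note: hits lower antibody fragment binding to DSG3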
MEKK3 PB1 HTS = modulators (inhibitors or enhancers) of MEK5 binding to human MEKK3 PB1 domain; bead-based flow cytometry, Alexa488-MEK5 binding to MEKK3; actives lie on both sides; 0 = blocked by unlabeled MEK5, 100 = vehicle; binding response (% of control), % at 10 µM; 1.4% of 290,000 active; AID 1529;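 active = binding response more than 3 SD above or below the average of its plate-row segment, actives on both sides; inconclusive = wells at one plate position flagged as instrument error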;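 note: Alexa488 bead fluorescence after subtracting the streptavidin-only scavenger bead signal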
Target sequence (Q99759 whole entry, looked up, the tested form may be a part): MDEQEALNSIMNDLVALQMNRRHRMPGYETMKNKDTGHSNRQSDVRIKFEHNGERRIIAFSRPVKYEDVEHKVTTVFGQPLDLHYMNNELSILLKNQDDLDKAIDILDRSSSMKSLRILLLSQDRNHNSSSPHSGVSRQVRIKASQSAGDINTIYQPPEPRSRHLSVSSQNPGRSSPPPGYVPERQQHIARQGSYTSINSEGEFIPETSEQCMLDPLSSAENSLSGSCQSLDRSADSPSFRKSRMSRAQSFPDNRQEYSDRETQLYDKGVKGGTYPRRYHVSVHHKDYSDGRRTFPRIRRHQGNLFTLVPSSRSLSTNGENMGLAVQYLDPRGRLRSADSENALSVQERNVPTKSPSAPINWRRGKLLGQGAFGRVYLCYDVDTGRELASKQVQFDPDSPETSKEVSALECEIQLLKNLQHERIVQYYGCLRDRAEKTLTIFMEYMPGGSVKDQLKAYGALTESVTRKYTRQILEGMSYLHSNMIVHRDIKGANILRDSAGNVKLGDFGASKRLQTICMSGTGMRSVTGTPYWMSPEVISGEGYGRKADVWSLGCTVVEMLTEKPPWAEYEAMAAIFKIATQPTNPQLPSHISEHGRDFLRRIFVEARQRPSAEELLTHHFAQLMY
MEKK2 WT-MEK5 = raises or lowers MEK5 binding to wildtype human MEKK2 PB1 domain | binding response (% of control), % at 10 µM | Q9Y2U5 | 1.1% of 290,000 active | bead flow cytometry, Alexa488-MEK5 binding to MEKK2 WT; actives lie on both sides; in the data active = binding response below about 67% or above about 130%; inconclusive = no clear call, values can overlap the other calls; inactive = in between
UBC13 inh = inhibitors of human UBC13 polyubiquitin chain formation. TR-FRET. inhibition, % at 20 µM. 0.47% of 330,000 active; in the data active = inhibition above about 45%, passing the limit was not always enough; inconclusive = no clear call, values can overlap the other calls
Apaf-1 inh = inhibitors of human Apaf-1 apoptosome; inhibition, % at 20 µM; reconstituted apoptosome caspase-3 activity, DEVD-Rh110 fluorescence; O14727; 0.71% of 330,000 active; AID 489030; active = inhibition of at least 40% at 20 µM;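 note: plate controls were DMSO wells for no effect and DEVD-CHO caspase inhibitor wells for full effect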
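detection = Rh110 fluorescence intensity | test system = biochemical Apaf-1 apoptosome reconstitution | also added = cytochrome c and DEVD-Rh110 substrate | schedule = 30 min plus 50 min, RT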
MEKK2 mut-MEK5 = signal of MEK5 binding to mutant human MEKK2 PB1 domain | bead flow cytometry, Alexa488-MEK5 binding to MEKK2 mutant | percent response, % at 10 µM | 0.35% of 290,000 active; in the data active = percent response above about 24%, passing the limit was not always enough
MEKK2wt confirm = raises or lowers MEK5 binding to wildtype human MEKK2, retest; bead flow cytometry, Alexa488-MEK5 binding to MEKK2 WT; actives lie on both sides; 2.4% of 5,900 active; binding response (% of control), % at 10 µM; shares compounds with MEKK3 PB1 HTS; in the data active = binding response below about 16% or above about 210%; inactive = in between
MEKK2mut confirm = signal of MEK5 binding to mutant human MEKK2, retest; bead flow cytometry, Alexa488-MEK5 binding to MEKK2 mutant; 2% of 5,900 active; AID 1893; percent response, % at 10 µM; shares compounds with MEKK3 PB1 HTS; in the data active = percent response mostly above about 71%, no sharp cut-off; inactive = mostly below about 38%;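 note: higher means compound restores mutant binding toward wildtype level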
MEKK3 confirm = confirmation of inhibitors of MEK5 binding to human MEKK3. shares compounds with MEKK3 PB1 HTS. bead flow cytometry, Alexa488-MEK5 binding to MEKK3; hits give low values. binding response (% of control), % at 10 µM. 1.8% of 5,900 active. AID 1894;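 active = binding response below 72% of control, or above a set upper limit, though filed actives all read lower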;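 note: 100% = DMSO only wells and 0% = binding blocked by excess unlabeled MEK5; lower values mean stronger disruption of MEK5 binding to MEKK3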
The depositor's hits bear a star; ? = inconclusive; . = no result given; [ ] = another dose, or the depositor's remark. Shown are actives, neighbours in structure and some others; about 3.2% of the full set was active somewhere.

SMILES	Pemphigus Ab inh	MEKK3 PB1 HTS	MEKK2 WT-MEK5	UBC13 inh	Apaf-1 inh	MEKK2 mut-MEK5	MEKK2wt confirm	MEKK2mut confirm	MEKK3 confirm
CC(=O)C1=C(O)C(=O)N(c2ccc(S(=O)(=O)Nc3nccs3)cc2)C1c1ccc([N+](=O)[O-])cc1 (stereo unspecified)	102.4	57.0*[inhibitor]	62.0*[inhibitor]	-5.9	6.1	-47.0	103.0	4.0	105.0
COc1ccc(C(=O)CSc2nc(-c3ccccn3)nc(C)c2Cl)cc1	121.0	128.0*	114.0	5.2	7.1	23.0	107.0	6.0	104.0
CC(C)CC(=O)/C(=C/c1ccc(N(C)C)cc1)n1cncn1	91.8	69.0*[inhibitor]	37.0*[inhibitor]	-10.3	4.0	-9.0	104.0	0.0	102.0
COC(=O)/C=C1\C(=O)N(c2nc3ccccc3s2)C(=S)N1c1ccc(F)cc1	123.5	1.0*[inhibitor]	0.0*[inhibitor]	-9.1	30.4	-41.0	99.0	0.0	99.0
COC(=O)C1=C(C)Nc2[nH]c(=S)[nH]c(=O)c2C1c1ccc(O)cc1 (stereo unspecified)	97.0	102.0	99.0	-17.2	-0.8	-1.0	.	.	.
CC12CCCC[C@@H]1CCC1C2CCC2(C)C1CC[C@@]2(O)CNCCO (stereo partly specified)	91.1	106.0	136.0*	38.6	18.4	25.0*	107.0	10.0	87.0
O=C(CNS(=O)(=O)c1ccc2ccccc2c1)OCC(=O)c1ccc(Br)s1	96.6	98.0	94.0	-20.5	9.6	-1.0	.	.	.
CCCCN(C(=O)CSc1nnc2ccccn12)c1c(N)n(Cc2ccccc2)c(=O)[nH]c1=O	82.6	128.0*	106.0	-4.8	-3.3	0.0	108.0	7.0	102.0
CC(C)[C@H](N)C(=O)N1CCC(C(=O)N[C@@H](Cc2ccccc2)C(=O)NCc2ccc(F)cc2)CC1	97.4	106.0	107.0	-4.8	-16.1	16.0	.	.	.
O=C(Nc1ccc([N+](=O)[O-])cc1)/C(=C/c1cccc([N+](=O)[O-])c1)NC(=O)C1CCCCC1	94.8	101.0	99.0	-13.6	4.8	0.0	.	.	.
CN(CC(=O)O)Cc1oc(CO)cc(=O)c1O	89.0	.	.	.	.	.	.	.	.
COc1cc(CCCN2C(=O)C(=O)NC[C@@H]2C(C)O)cc(OC)c1OC (stereo partly specified)	107.9	2.0*[inhibitor]	2.0*[inhibitor]	-1.9	-5.8	4.0	102.0	-4.0	97.0
CC(=O)c1ccc(N=Cc2c(O)n(-c3cc(Cl)ccc3N3CCOCC3)c(=O)c3ccccc23)cc1	.	103.0	96.0	-18.8	16.1	-1.0	.	.	.
FC(F)(F)c1ccc(C2[C@H]3CN(Cc4ccc(-c5ccccc5)cc4)[C@H](c4ccccc4)C34CC2(c2ccccc2)C4)cc1 (stereo partly specified)	.	96.0	96.0	-8.9	30.0	5.0	.	.	.
C/C(=N\NC(=O)c1ccc(Cl)cc1)c1ccc(N2CCOCC2)cc1	129.2	91.0	93.0	7.3	4.9	-2.0	.	.	.
Cc1ncc([N+](=O)[O-])n1CCO	110.7	86.0	103.0	-6.6	10.9	5.0	.	.	.
COc1ccc(C)cc1N(C(=O)COc1cccc(F)c1)c1nc2ccccc2s1	97.8	143.0*	108.0	5.6	-1.7	1.0	96.0	-7.0	87.0
O=C(Cc1cc(=O)[nH][nH]1)N/N=C/c1c(F)cccc1Cl	110.3	103.0	98.0	-9.0	24.6	-5.0	.	.	.
Clc1ccc(OCCOCCOc2cccc3cccnc23)c(Br)c1	80.6	137.0*	109.0	-0.8	30.5	1.0	111.0	16.0	114.0
O=C(Cn1cnc2c(nnn2Cc2ccccc2)c1=O)c1ccccc1	105.3	.	.	0.3	4.1	.	.	.	.
CCN(CC)S(=O)(=O)c1ccc(NC(=O)Nc2cccc(C(F)(F)F)c2)cc1	.	108.0	144.0*	-4.2	-9.9	26.0	168.0	30.0	102.0

Bioassay records from PubChem.
